# Screening data (PubChem BioAssay)
# An excerpt weighted towards active compounds, which were near 4.6% of everything screened.
# M18AAP inhibitor – blocks P. falciparum M18 aspartyl aminopeptidase. recombinant PfM18AAP, H-Glu-NHMec fluorogenic cleavage. actives 1.2% (n = 290,000). inhibition, % at 7.35 µM. AID 1822;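 active = inhibition above the campaign mean inhibition over all tested compounds plus 3 SD, cut at about 28% in these data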;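 note: 0% = plate median of test compound wells and 100% = 2 mM ZnCl2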
# Rtt109 Vps75 – blocks Candida albicans Rtt109/Vps75 acetyltransferase activity. purified Rtt109/Vps75, ThioGlo CoA-SH fluorescence, 4 h. actives 0.16% (n = 330,000). AID 540336. inhibition, % at 34.9 µM;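 active = inhibition of at least 50% in every replicate; inconclusive = best replicate reaches 50% inhibition but some replicates fall short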
# HDAC3 inh – human HDAC3 inhibition; recombinant HDAC3, fluorogenic peptide/trypsin coupled, fluorescence; inhibition, % at 8.3 µM; actives 0.15% (n = 320,000); in the data active = inhibition above about 26%, passing the limit was not always enough; inconclusive = no clear call, values can overlap the other calls
# UCH37 DUB inh – human UCH37 deubiquitinating enzyme inhibition | Q9Y5K5 | actives 0.33% (n = 330,000) | purified proteasome/UCH37, Ub-AMC cleavage fluorescence | inhibition, % (concentration not given with the values) | AID 588478;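 active = mean inhibition over replicate wells above about 20%, limit read from the data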;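 note: 0% = compound-free wells with enzyme and 100% = wells lacking proteasome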
# Target sequence (Q9Y5K5 whole entry, looked up): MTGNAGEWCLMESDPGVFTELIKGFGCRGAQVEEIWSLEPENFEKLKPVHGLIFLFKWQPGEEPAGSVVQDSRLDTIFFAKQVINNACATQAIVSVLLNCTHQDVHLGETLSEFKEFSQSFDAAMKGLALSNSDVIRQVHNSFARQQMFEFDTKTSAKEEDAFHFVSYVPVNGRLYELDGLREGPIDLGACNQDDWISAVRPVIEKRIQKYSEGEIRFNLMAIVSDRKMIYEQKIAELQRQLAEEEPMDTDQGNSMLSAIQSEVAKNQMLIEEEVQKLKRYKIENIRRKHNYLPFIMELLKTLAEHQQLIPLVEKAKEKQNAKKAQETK
#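 Reagent: Ub-AMC substrate; assay system: Proteasome-associated human UCH37 deubiquitinase; controls: no-proteasome and no-compound wells; read-out: % inhibition of Ub-AMC cleavage fluorescence; timing: 30 min preincubation with enzyme, 25 min cleavage at room temperature; signal: AMC fluorescence from Ub-AMC cleavage, excitation 355 nm, emission 460 nm; buffer or medium: Tris-HCl pH 7.4 plus ovalbumin, ATP-MgCl2, DTT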
# ALR H2O2 inh – human ALR oxidase inhibition via reduced H2O2. purified ALR, DTT oxidation, H2O2 HRP-luminol luminescence. AID 485317. actives 3.8% (n = 290,000). inhibition, % (no concentration beside the values);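 active = mean replicate inhibition above about 79%, with every replicate also reaching it, limit read from the data; inconclusive = only one of the two criteria met; inactive = mean below limit and not every replicate reaching it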
# Target sequence (P55789 whole entry, looked up): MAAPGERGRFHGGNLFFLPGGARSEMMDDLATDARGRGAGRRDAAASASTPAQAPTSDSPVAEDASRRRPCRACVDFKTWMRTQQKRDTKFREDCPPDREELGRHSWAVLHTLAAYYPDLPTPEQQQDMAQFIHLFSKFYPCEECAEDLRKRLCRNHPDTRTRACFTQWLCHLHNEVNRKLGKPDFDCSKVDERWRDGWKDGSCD
# FAS-TE inh – FAS thioesterase (human) inhibition; recombinant FAS-TE, OMFH fluorogenic substrate, fluorescence endpoint; inhibition, % at 15 µM; P49327; actives 0.67% (n = 360,000);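 active = compounds whose normalised, plate-corrected inhibition of enzyme fluorescence in the single-dose primary screen is 50% or more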;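 note: 0% = DMSO with enzyme and 100% = substrate without enzyme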
# * hit, by the source's call; ? = inconclusive; nt = no result shown.
SMILES,M18AAP inhibitor,Rtt109 Vps75,HDAC3 inh,UCH37 DUB inh,ALR H2O2 inh,FAS-TE inh
CCOC(=O)/C(C#N)=C/C=C1/C=CC=CN1C,9.6,3.2,15.1,20.2*,95.3*,0.4
O=c1[nH]c(=O)c2nnc(N/N=C\c3ccc(O)cc3)nc2[nH]1,5.5,8.5,6.1,nt,99.2*,-5.6
CC1C/C(=C\c2cccnc2)C(=O)/C(=C/c2cccnc2)C1 (centres undefined),6.5,-5.7,4.6,7.7,95.5*,-5.2
COc1cc(C=Nn2c(SC)nnc(C(C)(C)C)c2=O)ccc1O,nt,nt,nt,34.8*,nt,nt
CC(=NN(C)C)c1ccc(OCCOc2ccc([N+](=O)[O-])cc2)cc1,nt,nt,nt,2.6,nt,nt
CCOC(=O)C1(N(CC)CC)Sc2cc(C)ccc2NC1=O (centres undefined),-3.0,-0.6,14.3,1.8,2.2,5.1
Cc1cccc(N2C(=O)N3[C@H]4c5ccccc5OC[C@@H]4[C@@H](c4ccccc4)[C@@]3(C)C2=O)c1,nt,11.6,5.0,26.2*,1.3,23.8
Cc1cc2cc3c(cc2nc1SCC(=O)Nc1nc(C)c(C)s1)OCO3,9.5,-6.6,7.7,1.0,96.7*,-9.1
COc1ccc(/C=C/C(=O)NCC(=O)NN=C(CCC(=O)O)c2ccccc2)cc1,nt,nt,nt,3.6,nt,nt
O=C(NN=Cc1ccccc1OCc1ccccc1)c1ccco1,nt,nt,nt,1.0,nt,nt
CCN(CC)C(=NS(=O)(=O)c1ccc(C)cc1)c1ccccc1,nt,nt,nt,3.1,nt,nt
CCOC(=O)c1c(C)n(-c2ccc(C)cc2)c2ccc(OCC(O)CNCCCO)cc12 (centres undefined),-0.1,67.4*,-0.1,4.5,nt,-1.6
CC1(C)Cc2nc3sc(C(=O)NCCO)c(N)c3cc2CO1,30.7*,13.6,-1.7,7.2,0.6,-5.0
Cc1ccc(CNC(=O)CC(C)S(=O)(=O)c2ccc3c(c2)NC(=O)CO3)cc1 (centres undefined),-3.5,1.0,-2.0,-1.9,-2.3,-3.9
N#CNC(=Nc1cccc(C(F)(F)F)c1)SCc1ccc(C(=O)O)cc1,-7.6,-97.6,4.2,1.4,98.8*,-2.2
O=C(O)c1cccc(S(=O)(=O)Nc2ccc3c(c2)OCO3)c1,4.7,7.1,8.3,2.1,-11.5,-10.0
O=C(NN=Cc1ccccc1)c1ccc(-c2ccccc2)cc1,nt,nt,nt,3.4,nt,nt
COc1ccc(C2NC(=O)CS2)cc1OC (centres undefined),-1.7,-0.9,-6.5,0.9,98.5*,-8.8
COCc1cc(C)nc(OCC(=O)NN=Cc2ccc(O)cc2)c1C#N,nt,nt,nt,4.1,nt,nt
CN1CCN(c2ccc(NC(=O)c3cc([N+](=O)[O-])ccc3N3CCOCC3)cc2)CC1,-10.3,2.7,7.0,6.4,41.6,-0.4
NC(=O)SCC(=O)Nc1ccc(Cl)c(Cl)c1,9.9,-1.5,15.0,11.1,98.5*,-229.8
CCn1c2ccccc2c2cc(NC(=O)C(=O)N3CCOCC3)ccc21,9.3,8.5,-2.0,-32.5,91.2*,-3.9
CN(C)CC(CCC(CN(C)C)C(O)(c1ccccc1)c1ccccc1)C(O)(c1ccccc1)c1ccccc1 (centres undefined),12.6,nt,nt,2.1,nt,nt
Cc1cc(N2C(=O)C=CC2=O)c([N+](=O)[O-])cc1C,-4.4,115.5*,7.5,0.9,20.5,0.3
S=C(Nc1ccccc1)Nc1ccccn1,nt,nt,nt,nt,nt,-2.1
SMILES,M18AAP inhibitor,Rtt109 Vps75,HDAC3 inh,UCH37 DUB inh,ALR H2O2 inh,FAS-TE inh
c1coc(-c2nnc(-c3ccco3)nn2)c1,53.8*,-1.6,10.6,31.9*,nt,-8.6
N=c1oc2ccccc2cc1-c1nc2ccccc2c(=O)[nH]1,-0.5,-3.3,-6.8,0.1,93.7*,-1.6
COc1cc(C2(c3ccc(O)c(OC)c3)C(=O)Nc3c(C)cc(Br)cc32)ccc1O,nt,-1.1,-2.4,3.1,79.7*,18.4
COc1ccc(C(C)=NNC(=O)c2ccc(CSc3nncn3C)cc2)cc1,nt,nt,nt,6.1,nt,nt
Cc1ccccc1-n1c(C)cc(C=NNC(=O)c2ccc(CN3CCOCC3)cc2)c1C,nt,nt,nt,-3.2,nt,nt
CCC(C)c1ccc(O)c(NC(=O)c2cccnc2)c1 (centres undefined),3.1,-5.0,-1.1,2.1,95.2*,-7.9
COc1ccccc1N1CCN(N=Cc2ccc(OC)c(OC)c2OC)CC1,nt,nt,nt,2.0,nt,nt
CC(=O)Nc1ccc(NC(C)=O)s1,-102.5,-5.0,7.3,0.4,87.0*,-9.1
O=C(NCCCn1ccnc1)/C(=C/c1ccc(Cl)cc1)NC(=O)c1ccccc1,4.7,-6.1,7.9,4.8,-4.0,-7.6
CC1(c2ccccc2)CC(C)(C)N2C(=O)C3(C(C#N)=C(N)Oc4cc(O)ccc43)c3cccc1c32 (centres undefined),-3.9,10.0,10.6,1.3,1.1,52.4*
CCCCOC(=O)NN=C/C=C/c1ccccc1,nt,nt,nt,2.5,nt,nt
Cc1ccccc1NCCNc1ccccc1C,11.7,-1.3,0.9,0.7,98.8*,6.3
COc1ccc(C[C@H]2c3cc(O)c(OC)cc3CC[N+]2(C)[O-])cc1O (some centres undefined),nt,2.8,-2.2,-33.7,95.2*,-18.7
CCc1ccc(-n2c(C)cc(C=NNC(=O)c3ccncc3)c2C)cc1,nt,nt,nt,6.8,nt,nt
CC1CCCC(C)N1N=Cc1ccc(C(=O)O)cc1 (centres undefined),nt,nt,nt,1.5,nt,nt
CSC(=Nc1ccccc1)C1=C(O)COC1=O,6.6,-2.6,5.2,1.7,96.9*,-8.7
Cn1c(-c2ccc3nc(N)sc3c2)nc2cc(N)ccc21,11.2,-0.9,-3.1,-107.0,98.5*,-2.1
CC(=O)Nc1ccc(NC(=O)CCCCCN2C(=O)c3ccccc3C2=O)cc1,0.0,-5.7,1.3,0.9,-2.3,-5.8
O=C(c1cccc(-c2ccc(O)cc2)c1)N1CCOCC1,3.0,-1.1,-5.6,5.5,99.3*,-2.5
CC(=NNC(=O)c1ccc(C(C)(C)C)cc1)c1cccnc1,nt,nt,nt,1.8,nt,nt
CCOC(=O)CN1NC2(CCC(C(C)(C)C)CC2)NC1=S (centres undefined),-0.1,14.1,2.5,1.2,-0.1,-4.7
Cc1n[nH]c(=S)n(N=Cc2cccs2)c1=O,nt,nt,nt,11.4,nt,nt
COc1cc(C=O)ccc1O,nt,nt,nt,nt,nt,-9.0
Cc1ccc(SCC(=O)Nc2ccc(S(=O)(=O)Nc3ncccn3)cc2)cc1,5.4,3.4,0.6,1.6,89.5*,-4.2
CNC(=S)N1CCN(c2ccc(OC)cc2)CC1,2.2,-10.3,-3.9,-2.1,96.0*,-9.8
CC1(C)CC(=O)CC(=NNC(=O)Cc2ccccc2)C1,nt,nt,nt,4.9,nt,nt
COCCn1c(SCC(=O)Nc2cc(C)cc(C)c2)nnc1C(C)C,-4.9,9.8,-2.3,2.2,99.5*,-11.7
COc1ccc(C(C[N+](=O)[O-])C2(c3ccc(OC)c(OC)c3)C(=O)c3ccccc3C2=O)cc1 (centres undefined),34.6*,4.2,-13.3,nt,62.0,22.9
O=C(CSc1nnc(-c2ccccn2)n1Cc1ccco1)c1ccc(Cl)cc1,-34.4,nt,4.0,2.8,97.3*,17.3
